Values belong to the compound of their own block, whether it stands above or below them. The source made the active and inactive calls. The calls are words filed in the database; no cut-off is given here.
Key:
[1] = biological target: Metabotropic glutamate receptor 5 (Homo sapiens, UniProt P41594); experiment: Antagonist activity at human mGluR5 receptor expressed in CHO cell membranes assessed as inhibition of L-glutamate-induced calcium mobilization by FLIPR; type: functional, cell-based
[2] = Half life in rat at 3 mg/kg, po and 1 mg/kg, iv; type: ADME, organism-based; conditions: in vivo
In short: (§1)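 Rats dosed orally at 3 mg/kg and intravenously at 1 mg/kg. Oral bioavailability (F), half-life and total plasma clearance were derived from the plasma profiles.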

[3] = biological target: T1, Metabotropic glutamate receptor 1 (Homo sapiens, UniProt Q13255); experiment: Antagonist activity at human mGluR1 receptor expressed in CHO cell membranes assessed as inhibition of L-glutamate-induced calcium mobilization by FLIPR; type: functional, cell-based
In short: (§2)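 Human mGluR1a stably expressed in CHO cells; antagonism read as inhibition of the intracellular Ca2+ rise on FLIPR. IC50 is the mean of at least three independent determinations, each run in duplicate, reported ± SEM.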

[4] = Plasma clearance in rat at 3 mg/kg, po and 1 mg/kg, iv; type: ADME, organism-based; in short: as §1
[5] = Oral bioavailability in rat at 3 mg/kg; type: ADME, organism-based; conditions: in vivo; in short: as §1
[6] = Octanol to water distribution coefficient, log D at pH 7.4; type: physicochemical
[7] = biological target: Metabotropic glutamate receptor 1 (Rattus norvegicus, UniProt P23385); experiment: Antagonist activity at rat mGluR1 receptor expressed in CHO cell membranes assessed as inhibition of L-glutamate-induced calcium mobilization by FLIPR; type: functional, cell-based
[8] = Oral bioavailability in rat at 1 mg/kg; type: ADME, organism-based; conditions: in vivo
In short: (§3)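 Rats dosed orally at 1 mg/kg and intravenously at 0.3 mg/kg. Oral bioavailability, half-life and total plasma clearance were derived from the plasma profiles.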

[9] = Half life in rat at 1 mg/kg, po and 0.3 mg/kg, iv; type: ADME, organism-based; conditions: in vivo; in short: as §3
[10] = biological target: T1, Metabotropic glutamate receptor 1; experiment: Antagonist activity at human mGluR1 receptor quisqualic acid binding site expressed in CHO cell membranes assessed as inhibition of L-glutamate-induced calcium mobilization by FLIPR; type: functional; in short: as §2
Mus musculus = experiment: Plasma concentration in mouse at 1 mg/kg, po after 30 mins
Rattus norvegicus [11] = experiment: Antipsychotic-like effect in rat assessed as inhibition of MAP-induced prepulse inhibition at 1 mg/kg, po; type: functional, organism-based; set-up: dose 1 mg/kg
In short: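 Rat prepulse inhibition model of methamphetamine-induced disruption. Test article given orally at 1 mg/kg.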

[12] = biological target: Metabotropic glutamate receptor 8 (Homo sapiens, UniProt O00222); experiment: Antagonist activity at human mGluR8 receptor expressed in CHO cell membranes assessed as inhibition of L-glutamate-induced calcium mobilization by FLIPR; type: functional, cell-based
[13] = biological target: Metabotropic glutamate receptor 2 (Homo sapiens, UniProt Q14416); experiment: Antagonist activity at human mGluR2 receptor expressed in CHO cell membranes assessed as inhibition of L-glutamate-induced calcium mobilization by FLIPR; type: functional, cell-based
Rattus norvegicus [14] = experiment: Induction of catalepsy in rat at 30 mg/kg, po
[15] = Plasma clearance in rat at 1 mg/kg, po and 0.3 mg/kg, iv; type: ADME, organism-based; in short: as §3
Brain = experiment: Drug uptake in mouse brain at 1 mg/kg, po after 30 mins; conditions: in vivo, 0.5 h

T1 sequence (Q13255 whole entry): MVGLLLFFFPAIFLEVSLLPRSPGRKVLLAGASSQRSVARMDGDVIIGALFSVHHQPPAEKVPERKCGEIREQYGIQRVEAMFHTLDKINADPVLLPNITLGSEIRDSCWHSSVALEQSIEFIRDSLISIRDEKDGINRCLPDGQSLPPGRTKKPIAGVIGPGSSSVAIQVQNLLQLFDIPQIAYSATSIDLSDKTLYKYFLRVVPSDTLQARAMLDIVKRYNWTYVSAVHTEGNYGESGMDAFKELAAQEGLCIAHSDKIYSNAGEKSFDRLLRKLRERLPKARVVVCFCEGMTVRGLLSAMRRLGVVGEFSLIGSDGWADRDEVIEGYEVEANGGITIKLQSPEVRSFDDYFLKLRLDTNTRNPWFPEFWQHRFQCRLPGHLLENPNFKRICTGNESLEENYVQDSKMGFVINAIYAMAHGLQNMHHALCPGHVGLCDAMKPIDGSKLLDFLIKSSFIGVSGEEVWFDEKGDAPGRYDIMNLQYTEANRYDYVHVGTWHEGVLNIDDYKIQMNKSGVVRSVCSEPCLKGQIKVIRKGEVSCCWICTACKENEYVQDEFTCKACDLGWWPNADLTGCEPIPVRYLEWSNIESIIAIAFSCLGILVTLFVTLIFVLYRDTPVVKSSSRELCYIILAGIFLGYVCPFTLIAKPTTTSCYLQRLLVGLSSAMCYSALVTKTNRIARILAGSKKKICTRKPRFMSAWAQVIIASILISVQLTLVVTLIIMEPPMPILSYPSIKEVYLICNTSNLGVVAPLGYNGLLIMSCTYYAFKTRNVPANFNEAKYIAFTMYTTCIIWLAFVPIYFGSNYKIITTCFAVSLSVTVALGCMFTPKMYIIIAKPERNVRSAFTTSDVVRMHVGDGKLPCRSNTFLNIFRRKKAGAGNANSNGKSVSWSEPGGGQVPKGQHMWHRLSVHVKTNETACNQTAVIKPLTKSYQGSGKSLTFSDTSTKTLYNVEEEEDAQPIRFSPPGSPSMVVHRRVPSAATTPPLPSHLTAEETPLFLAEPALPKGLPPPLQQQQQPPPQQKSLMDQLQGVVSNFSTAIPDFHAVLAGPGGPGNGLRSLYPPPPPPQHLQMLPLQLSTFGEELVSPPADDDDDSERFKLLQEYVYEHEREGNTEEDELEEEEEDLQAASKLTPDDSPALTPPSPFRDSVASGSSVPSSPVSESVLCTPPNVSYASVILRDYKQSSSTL
Chain of Metabotropic glutamate receptor 5 (P41594 whole entry): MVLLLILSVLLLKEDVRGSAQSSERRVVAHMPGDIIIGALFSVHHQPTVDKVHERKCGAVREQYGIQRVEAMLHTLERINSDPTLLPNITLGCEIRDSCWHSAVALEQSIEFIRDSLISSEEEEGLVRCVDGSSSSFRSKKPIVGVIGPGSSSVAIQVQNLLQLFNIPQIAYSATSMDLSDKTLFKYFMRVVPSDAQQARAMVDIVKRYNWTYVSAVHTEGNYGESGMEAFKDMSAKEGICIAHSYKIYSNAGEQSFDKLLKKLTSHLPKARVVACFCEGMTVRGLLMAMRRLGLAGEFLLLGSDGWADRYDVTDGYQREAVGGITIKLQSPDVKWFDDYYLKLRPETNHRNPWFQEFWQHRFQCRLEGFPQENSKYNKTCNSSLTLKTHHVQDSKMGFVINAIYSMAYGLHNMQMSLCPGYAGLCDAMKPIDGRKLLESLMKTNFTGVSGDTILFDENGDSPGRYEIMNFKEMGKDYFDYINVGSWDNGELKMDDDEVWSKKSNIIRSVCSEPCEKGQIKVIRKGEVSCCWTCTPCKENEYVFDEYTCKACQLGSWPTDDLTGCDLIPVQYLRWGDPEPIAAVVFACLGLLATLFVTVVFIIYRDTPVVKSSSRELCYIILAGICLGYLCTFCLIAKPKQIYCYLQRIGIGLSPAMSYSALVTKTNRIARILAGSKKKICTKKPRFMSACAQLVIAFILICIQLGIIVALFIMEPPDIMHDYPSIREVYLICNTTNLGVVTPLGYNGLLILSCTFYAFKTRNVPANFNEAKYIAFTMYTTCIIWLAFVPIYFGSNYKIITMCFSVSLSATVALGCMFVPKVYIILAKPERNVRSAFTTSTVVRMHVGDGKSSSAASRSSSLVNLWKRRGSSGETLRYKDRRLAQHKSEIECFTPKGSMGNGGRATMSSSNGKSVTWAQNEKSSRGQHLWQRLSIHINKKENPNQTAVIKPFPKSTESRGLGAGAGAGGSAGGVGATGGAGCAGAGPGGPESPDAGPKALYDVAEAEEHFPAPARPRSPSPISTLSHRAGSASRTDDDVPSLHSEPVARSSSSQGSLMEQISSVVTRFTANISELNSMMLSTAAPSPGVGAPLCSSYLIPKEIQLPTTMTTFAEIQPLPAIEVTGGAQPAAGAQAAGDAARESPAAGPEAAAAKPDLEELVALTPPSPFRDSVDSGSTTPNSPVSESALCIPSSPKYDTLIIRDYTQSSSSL
Chain of Metabotropic glutamate receptor 1 (Rattus norvegicus, UniProt P23385) (P23385 whole entry): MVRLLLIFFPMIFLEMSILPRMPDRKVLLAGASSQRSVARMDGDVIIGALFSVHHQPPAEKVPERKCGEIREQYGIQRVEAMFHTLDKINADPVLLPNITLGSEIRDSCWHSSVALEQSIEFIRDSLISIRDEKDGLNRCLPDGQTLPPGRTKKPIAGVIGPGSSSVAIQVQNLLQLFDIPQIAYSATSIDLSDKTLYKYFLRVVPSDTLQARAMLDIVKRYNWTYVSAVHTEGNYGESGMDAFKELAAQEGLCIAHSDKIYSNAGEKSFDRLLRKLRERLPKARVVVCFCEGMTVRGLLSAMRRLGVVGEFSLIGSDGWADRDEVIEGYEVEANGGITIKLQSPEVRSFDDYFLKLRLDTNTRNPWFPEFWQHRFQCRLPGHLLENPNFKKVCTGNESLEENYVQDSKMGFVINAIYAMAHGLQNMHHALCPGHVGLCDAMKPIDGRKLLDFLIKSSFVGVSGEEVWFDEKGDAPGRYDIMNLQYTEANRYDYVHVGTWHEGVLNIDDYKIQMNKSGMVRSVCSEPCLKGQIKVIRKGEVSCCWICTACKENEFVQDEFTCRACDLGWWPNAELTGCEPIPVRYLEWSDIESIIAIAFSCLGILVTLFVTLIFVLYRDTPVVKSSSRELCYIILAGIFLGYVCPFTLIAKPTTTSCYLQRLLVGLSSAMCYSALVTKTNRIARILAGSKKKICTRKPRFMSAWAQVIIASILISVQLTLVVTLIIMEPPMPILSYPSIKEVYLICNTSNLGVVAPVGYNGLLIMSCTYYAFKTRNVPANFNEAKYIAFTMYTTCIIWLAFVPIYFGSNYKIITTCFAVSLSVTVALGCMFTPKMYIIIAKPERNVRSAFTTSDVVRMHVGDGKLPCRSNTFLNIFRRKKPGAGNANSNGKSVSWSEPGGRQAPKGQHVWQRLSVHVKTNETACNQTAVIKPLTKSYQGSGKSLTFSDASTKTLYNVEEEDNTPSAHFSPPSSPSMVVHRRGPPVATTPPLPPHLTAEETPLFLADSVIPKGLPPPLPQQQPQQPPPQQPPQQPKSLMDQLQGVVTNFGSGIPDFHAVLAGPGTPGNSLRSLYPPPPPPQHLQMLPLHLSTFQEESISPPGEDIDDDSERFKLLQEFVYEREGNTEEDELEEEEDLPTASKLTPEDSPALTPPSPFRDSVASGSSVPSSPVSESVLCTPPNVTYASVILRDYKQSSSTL
Chain of Metabotropic glutamate receptor 8 (O00222 whole entry): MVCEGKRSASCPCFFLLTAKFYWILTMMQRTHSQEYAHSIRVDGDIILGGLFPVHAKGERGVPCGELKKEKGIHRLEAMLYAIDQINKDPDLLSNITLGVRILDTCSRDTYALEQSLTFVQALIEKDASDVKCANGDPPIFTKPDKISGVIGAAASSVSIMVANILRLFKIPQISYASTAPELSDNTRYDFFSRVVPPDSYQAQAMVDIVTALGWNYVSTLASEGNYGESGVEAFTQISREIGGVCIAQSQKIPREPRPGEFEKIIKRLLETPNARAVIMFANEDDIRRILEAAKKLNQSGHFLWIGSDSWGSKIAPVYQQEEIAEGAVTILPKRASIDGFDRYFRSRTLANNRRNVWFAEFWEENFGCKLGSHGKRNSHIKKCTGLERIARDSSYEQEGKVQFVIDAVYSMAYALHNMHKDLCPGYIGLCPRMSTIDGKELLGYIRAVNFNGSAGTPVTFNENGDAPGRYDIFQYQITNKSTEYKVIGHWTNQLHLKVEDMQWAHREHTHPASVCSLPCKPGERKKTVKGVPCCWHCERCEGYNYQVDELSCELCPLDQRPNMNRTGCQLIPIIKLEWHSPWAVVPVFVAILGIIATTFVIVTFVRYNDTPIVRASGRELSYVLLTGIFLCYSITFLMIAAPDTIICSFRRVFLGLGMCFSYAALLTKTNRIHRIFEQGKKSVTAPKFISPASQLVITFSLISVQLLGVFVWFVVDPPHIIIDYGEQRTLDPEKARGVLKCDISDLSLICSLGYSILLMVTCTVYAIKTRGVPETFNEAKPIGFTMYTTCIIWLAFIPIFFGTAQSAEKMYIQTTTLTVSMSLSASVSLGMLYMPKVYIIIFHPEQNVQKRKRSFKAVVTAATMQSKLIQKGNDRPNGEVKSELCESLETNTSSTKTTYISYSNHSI

- IC50 [1]: > 10000 nM
- half-life [2]: 12 min
Structure (SMILES): Cc1c(C2=CCN(C(=O)N(C)C(C)C)CC2)nnn1-c1cccnc1F

- IC50 [3]: 3.3 nM
- IC50 [1]: 1100 nM
- clearance [4]: 19 mL/min/kg
- bioavailability [5]: 62%
- logD [6]: 1.8
- half-life [2]: 18 min
Structure (SMILES): CCN1Cc2cc(-c3nnn(-c4cccnc4F)c3C)ccc2C1=O

- IC50 [3]: 33 nM
Structure (SMILES): Cc1c(-c2ccc(C(=O)OC(C)C)cc2)nnn1-c1cccnc1

- IC50 [3]: 3.5 nM
- IC50 [1]: 5400 nM
- clearance [4]: 8.1 mL/min/kg
- bioavailability [5]: 100%
- logD [6]: 1.9
- half-life [2]: 36 min
Structure (SMILES): Cc1c(-c2ccc3c(c2)CN(C2CC2)C3=O)nnn1-c1cccnc1F

- IC50 [3]: 210 nM
Structure (SMILES): Cc1c(-c2ccc(C(=O)NC(C)C)cc2)nnn1-c1cccnc1

- IC50 [3]: 170 nM
Structure (SMILES): CCC(=O)c1ccc(-c2nnn(-c3cccnc3)c2C)cc1

- IC50 [3]: 11 nM
Structure (SMILES): Cc1c(-c2ccc3c(c2)CC(C)(C)C3=O)nnn1-c1cccnc1

- IC50 [3]: 1800 nM
Structure (SMILES): Cc1c(-c2ccc(C(=O)N3CCCC3)cc2)nnn1-c1cccnc1

- IC50 [3]: 22 nM
Structure (SMILES): Cc1c(-c2ccc(C(=O)C3CC3)cc2)nnn1-c1cccnc1

- IC50 [7]: 3.6 nM
- bioavailability [8]: 46%
- half-life [9]: 42 min
- IC50 [10]: > 10 µM
- concentration at 0.5 h (Mus musculus): 170 nM
- IC50 [12]: > 10 µM
- IC50 [13]: > 10 µM
- clearance [15]: 20 mL/min/kg
- Drug uptake (Brain): 0.45 nmol/g
Structure (SMILES): Cc1c(-c2ccc3c(c2)CN(C(C)C)C3=O)nnn1-c1ccc(F)cc1F
- Activity (Rattus norvegicus [11]): Active
- Activity (Rattus norvegicus [14]): inactive

- IC50 [3]: 300 nM
Structure (SMILES): Cc1c(-c2ccc3ccccc3c2)nnn1-c1cccnc1

- IC50 [3]: 2.6 nM
Structure (SMILES): Cc1c(-c2ccc3c(c2)CC(C2CC2)C3=O)nnn1-c1cccnc1 (stereo not drawn)

- IC50 [3]: 3.6 nM
- IC50 [1]: 2800 nM
- clearance [4]: 5.5 mL/min/kg
- bioavailability [5]: 100%
- logD [6]: 2.3
- half-life [2]: 60 min
Structure (SMILES): CCCN1Cc2cc(-c3nnn(-c4cccnc4F)c3C)ccc2C1=O

- IC50 [3]: 470 nM
Structure (SMILES): CC(=O)c1ccc(-c2nnn(-c3cccnc3)c2C)cc1

- IC50 [3]: 5.5 nM
- IC50 [1]: 2300 nM
- clearance [4]: 5.9 mL/min/kg
- bioavailability [5]: 96%
- logD [6]: 2.2
- half-life [2]: 132 min
Structure (SMILES): Cc1c(-c2ccc3c(c2)CN(C(C)C)C3=O)nnn1-c1cccnc1F

- IC50 [3]: 69 nM
Structure (SMILES): Cc1c(-c2ccc3c(c2)CCC3=O)nnn1-c1cccnc1

- IC50 [3]: 880 nM
Structure (SMILES): Cc1c(-c2ccc(C(=O)N(C)C(C)C)cc2)nnn1-c1cccnc1

- IC50 [3]: 250 nM
Structure (SMILES): Cc1c(-c2ccc3[nH]ccc3c2)nnn1-c1cccnc1

- IC50 [3]: 2400 nM
Structure (SMILES): Cc1c(-c2cccc(C(=O)OC(C)C)c2)nnn1-c1cccnc1

- IC50 [3]: 1500 nM
Structure (SMILES): Cc1nc2cc(-c3nnn(-c4cccnc4)c3C)ccc2s1

- IC50 [3]: 3900 nM
Structure (SMILES): Cc1c(-c2ccc(C(=O)c3ccccc3)cc2)nnn1-c1cccnc1

- IC50 [3]: 4.9 nM
Structure (SMILES): Cc1c(-c2ccc3ncccc3c2)nnn1-c1cccnc1
